The subject of data set [1] is DLD-1. Kind of data set: Cytotoxicity against human DLD1 cells after 96 hrs by MTT assay. To be noted: DLD-1, 96 h. The data set is classed as functional, cell-based. The essentials: (§1)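 Cells were grown in RPMI 1640 with 1 mM sodium pyruvate, 2 mM L-glutamine and 10% FBS. They were seeded at 1 × 10⁴ cells/mL and left overnight at 37 °C in 5% CO₂. Medium was then replaced with a broad concentration range of compound diluted from DMSO (final DMSO ≤0.1%). After 96 h exposure, growth was read by MTT.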

The subject of data set [2] is HT-29. The data set is described as follows: Cytotoxicity against human HT-29 cells after 96 hrs by MTT assay. To be noted: HT-29, 96 h. The data set is classed as functional, cell-based. The essentials: as §1
For data set [3], the system named is MDA-MB-231. Kind of data set: Cytotoxicity against human MDA-MB-231 cells after 96 hrs by MTT assay. It is filed as functional, cell-based. To be noted: MDA-MB-231, 96 h. The essentials: as §1
Data set [4] relates to A2780 (human ovarian carcinoma). Kind of data set: Cytotoxicity against human A2780 cells after 96 hrs by MTT assay. As to conditions: A2780, 96 h.
Data set [5] concerns HT-29. Kind of data set: Induction of ABCG2 mRNA expression in human HT-29 cells at 1/10 IC50 to IC50 after 96 hrs by RT-PCR analysis. It is filed as functional, cell-based. A digest of the protocol:
(§2)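 HT29 and DLD-1 cells were seeded at 5 × 10⁵ cells/dish, incubated overnight, then treated for 96 h. Total RNA was isolated, and ABCB1 and ABCG2 mRNA were measured by quantitative RT-PCR. Fold induction is target/PPIA signal relative to the control ratio, from three independent PCR analyses. Statistics: paired two-tailed t test with two-way ANOVA and Bonferroni correction.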

In data set [6] the test system is HT-29. Kind of data set: Induction of ABCB1 mRNA expression in human HT-29 cells at 1/10 IC50 to IC50 after 96 hrs by RT-PCR analysis. The data set is classed as functional, cell-based. A digest of the protocol:
as §2

In data set [7] the test system is DLD-1. The data set is described as follows: Induction of ABCG2 mRNA expression in human DLD1 cells at 1/10 IC50 to IC50 after 96 hrs by RT-PCR analysis. The data set is classed as functional, cell-based. The essentials:
as §2

Data set [8] concerns DLD-1. The data set is described as follows: Induction of ABCB1 mRNA expression in human DLD1 cells at 1/10 IC50 to IC50 after 96 hrs by RT-PCR analysis. It is filed as functional, cell-based. A digest of the protocol: as §2
Data set [9] concerns HT-29. The data set is described as follows: Cell cycle arrest in human HT-29 cells assessed as accumulation at G2/M phase at 40 nM after 48 hrs by FACS analysis. It is filed as functional.
Data set [10] deals with HT-29. The data set is described as follows: Cell cycle arrest in human HT-29 cells assessed as accumulation at G2/M phase at 40 nM after 24 hrs by FACS analysis. It is filed as functional.
For data set [11], the system named is HeLa. The data set is described as follows: Cytotoxicity against human HeLa cells after 96 hrs by MTT assay. It is filed as functional, cell-based. The essentials: (§3)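 Parental HeLa cells and a transfected class III β-tubulin-overexpressing variant were seeded at 1 × 10⁴ cells/mL and held overnight at 37 °C, 5% CO₂. Compounds in DMSO were diluted in complete medium over a broad range (final DMSO ≤0.1%) and exposed for 96 h. Read-out was MTT. IC50 is the mean ± standard error of at least four independent assays.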

A short description of data set [12]: Cytotoxicity against human A2780AD cells expressing p-gp after 96 hrs by MTT assay. The data set is classed as functional, cell-based. To be noted: A2780 ADR. The essentials:
(§4)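 Cells were seeded at 1 × 10⁴ cells/mL in 96-well format and incubated overnight at 37 °C in 5% CO₂. Medium was replaced with serial compound dilutions from DMSO stocks in complete medium (final DMSO ≤0.1%). Chemosensitivity was read by MTT after 96 h.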

The test system of data set [13] is HeLa. The data set is described as follows: Cytotoxicity against human HeLa cells expressing class 3 tubulin after 96 hrs by MTT assay. The data set is classed as functional, cell-based. A digest of the protocol:
as §3

In data set [14] the test system is Liver. The data set is described as follows: Metabolic stability of the compound in mouse liver homogenates at 100 uM after 2 hrs. It is filed as ADME, tissue-based. To be noted: tissue homogenate.
The test system of data set [15] is A2780 ADR. Kind of data set: Effect on ABCB1 level in human A2780AD cells expressing p-gp. It is filed as functional, cell-based.
Data set [16] relates to A549. The data set is described as follows: Cytotoxicity against human A549 cells after 96 hrs by MTT assay in presence of fumitremorgin-C. It is filed as functional, cell-based. The essentials: as §4
In data set [17] the test system is HT-29. Kind of data set: Induction of microtubule disruption in human HT-29 cells assessed as change […] cell morphology and cytoskeletal organization after 24 hrs by immunostaining. It is filed as cell-based. A digest of the protocol: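 HT29 cells on glass coverslips were allowed to adhere for 24 h, then exposed to 5, 50 and 500 nM for 24 h. Cells were fixed in methanol at −20 °C for 30 min and stained with mouse anti-α-tubulin (1:500, 30 min, rt), then TRITC anti-mouse IgG (1:50, 30 min). Images were taken by confocal microscopy and compared with untreated cells.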

Structures are written as SMILES. The source made the active and inactive calls. The rule behind the calls is not given here.

On to `COc1cc2c(c(OC)c1OC)-c1ccc(OC)c(=O)cc1[C@@H](NCc1cccc(F)c1)CC2`, for which the 50% inhibitory concentration (IC50) in data set [1] is 51.6 nM; in data set [2], 63.4 nM; in data set [3] it was 89.1 nM.
For `COc1cc2c(c(OC)c1OC)-c1ccc(OC)c(=O)cc1[C@@H](NCc1cc(F)c(F)c(F)c1)CC2`, in that order: 36.2 nM, 64.5 nM and 92.2 nM.
In [1], `COc1cc2c(c(OC)c1OC)-c1ccc(OC)c(=O)cc1[C@@H](NCc1ccc(Cl)cc1)CC2` gave a concentration for half-maximal inhibition (IC50) of 32.6 nM. This lies in the double-digit nanomolar range.
As for `COc1cc2c(c(OC)c1OC)-c1ccc(OC)c(=O)cc1[C@@H](NC(C)=O)CC2` [COLCHICINE], the IC50 turned out to be 6.7 nM in [4]; 15.6 nM in data set [1]; 69.2 nM in data set [2]; 8.2 nM in data set [11]; 37 nM in data set [3]; 16.8 nM in data set [12]. Further, in [13], the half-maximal inhibitory concentration (IC50) came out at 9.7 nM. Moreover, the outcome in data set [5], in [6], in data set [9] and in [10] was Active. Also, the result in [7] and in data set [8] was inactive.
For `COc1cc2c(c(OC)c1OC)-c1ccc(OC)c(=O)cc1[C@@H](NCc1ccc(F)cc1)CC2`, in [1], the half-maximal inhibitory concentration (IC50) was 11.4 nM.
On to `COc1ccc(CN[C@H]2CCc3cc(OC)c(OC)c(OC)c3-c3ccc(OC)c(=O)cc32)cc1`, for which the half-maximal inhibitory concentration (IC50) in [1] turned out to be 15.7 nM; in [2], 51 nM; in data set [3], 93 nM.
The compound `COc1cc2c(c(OC)c1OC)-c1ccc(OC)c(=O)cc1[C@@H](NCc1ccc(Br)cc1)CC2` came in with an IC50 in data set [1] of 31.2 nM. This lies in the double-digit nanomolar range.
As for `COc1cc2c(c(OC)c1OC)-c1ccc(OC)c(=O)cc1[C@@H](NCc1cccc(F)c1F)CC2`, the IC50 in data set [1] was determined as 4.67 nM; in data set [2], 7.43 nM; in data set [3], 86 nM.
For the compound `CC(=O)O[C@H]1C(=O)[C@@]2(C)[C@H]([C@H](OC(=O)c3ccccc3)[C@]3(O)C[C@H](OC(=O)[C@H](O)[C@@H](NC(=O)c4ccccc4)c4ccccc4)C(C)=C1C3(C)C)[C@]1(OC(C)=O)CO[C@@H]1C[C@@H]2O` [PACLITAXEL], the IC50 in [4] is 1.1 nM; in data set [12], > 1000 nM.
On to `COc1cc2c(c(OC)c1OC)-c1ccc(OC)c(=O)cc1[C@@H](NCc1ccc(F)c(F)c1)CC2`, for which the 50% inhibitory concentration (IC50) in data set [4] was found to be 18.8 nM; in data set [1], 1.61 nM; in data set [2] it was 4.3 nM; in data set [11] it was 25.3 nM; in [3], 16 nM; in [12] it was 17.2 nM. Also, in [13], the IC50 was 14.1 nM. Also, in data set [14], the Stability entry is “Stable”. Besides, the outcome in data set [5], in [6] and in [16] was Active. The outcome in data set [7], in [8] and in data set [15] was inactive. Further, the Activity in [9] is 91.2%; in data set [10], 92.5%; in data set [17], “Dose-dependent effect”.
With `COc1cc2c(c(OC)c1OC)-c1ccc(OC)c(=O)cc1[C@@H](NCc1ccc(I)cc1)CC2`, in [1], 35.9 nM corresponded to half-maximal inhibition (IC50).
For `COc1cc2c(c(OC)c1OC)-c1ccc(OC)c(=O)cc1[C@@H](NCc1cc(F)cc(F)c1)CC2`, the figures for the IC50 in [1], in data set [2] and in data set [3] were 35.2 nM, 52 nM and 523 nM, respectively.

The values above are taken from ChEMBL document CHEMBL2176948 (J Med Chem, 2012).
